From PubChem BioAssay
In the library only some 2.4% were active in any assay of this set; here they are far more common.
IMP-1 inh-1 – blocks Pseudomonas aeruginosa IMP-1 metallo-beta-lactamase; inhibition, % at 5.6 µM; actives 0.45% (n = 290,000); purified IMP-1, nitrocefin hydrolysis, epi-absorbance fluorescence; AID 1556;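 active = inhibition above the mean plus 3 SD of all compounds in the same screening run, cut at about 4.5% in these data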;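 also: 0% = IMP-1 with DMSO and 100% = DMSO wells lacking enzyme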
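System: purified recombinant IMP-1 beta-lactamase. Medium: Zinc- and detergent-supplemented HEPES buffer, pH 7.1. Compound: one 5.6 µM dose […]. Schedule: 15 min preincubation plus 25 min reaction at 25 °C. Technique: Epi-absorbance fluorescence, 480 nm excitation, 530 nm emission.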
VIM-2 inhibitor – inhibitors of Pseudomonas aeruginosa VIM-2 metallo-beta-lactamase; AID 1527; actives 0.89% (n = 290,000); purified VIM-2, nitrocefin hydrolysis, epi-absorbance fluorescence; inhibition, % at 5.6 µM;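 active = inhibition above the mean of all tested compounds plus 3 SD, cutoff set per screening run, cut at about 7.5% in these data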;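 also: red hydrolysis product quenches plate fluorescence so inhibitors raise well fluorescence; 0% = enzyme with DMSO and 100% = DMSO without enzyme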
sPLA2-III inh – Blocks human group III sPLA2 activity. QFRET BODIPY PC-A2 liposome hydrolysis, fluorescence. inhibition, % at 12.2 µM. actives 0.56% (n = 370,000);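 active = inhibition above mean plus 3 SD of compounds lying within the high and low control bounds, cut at about 19% in these data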;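 also: 0% = median of test compound wells and 100% = no enzyme DMSO wells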
PfM18AAP inh – PfM18AAP enzyme inhibition; recombinant PfM18AAP, H-Glu-NHMec fluorogenic cleavage; inhibition, % at 7.35 µM; actives 1.2% (n = 290,000);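 active = inhibition above the campaign mean inhibition over all tested compounds plus 3 SD, cut at about 28% in these data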;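 also: 0% = plate median of test compound wells and 100% = 2 mM ZnCl2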
IMP-1 inh-2 – IMP-1 inhibition, counter-screen for VIM-2 inhibitors; shares compounds with VIM-2 inhibitor; purified IMP-1, nitrocefin hydrolysis, epi-absorbance fluorescence; inhibition, % at 5.6 µM; 1,300 tested, under 10 active; AID 1856; call rule not given here;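 also: 0% = enzyme with vehicle and 100% = vehicle without enzyme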
VIM-2 FRET ctr – VIM-2 FRET inhibition, artifact counter-screen; purified VIM-2, CCF2 FRET substrate hydrolysis; inhibition, % at 5.6 µM; AID 1857; shares compounds with VIM-2 inhibitor; actives 23% (n = 1,300);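 active = inhibition above the mean of all tested compounds plus 3 SD, cut at about 19% in these data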;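 also: 0% = VIM-2 plus DMSO and 100% = no enzyme wells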
TEM-1 inh – TEM-1 inhibition, counter-screen for VIM-2 inhibitors; shares compounds with VIM-2 inhibitor; Purified TEM-1, nitrocefin hydrolysis, epi-absorbance fluorescence; inhibition, % at 5.6 µM; actives 3% (n = 1,300); AID 1866;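 active = inhibition above that campaign's mean inhibition plus 3 SD, cut at about 0.46% in these data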;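 also: 0% = TEM-1 with DMSO and 100% = TEM-1 with 100 µM potassium clavulanate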
Target sequence (P62593 whole entry, looked up): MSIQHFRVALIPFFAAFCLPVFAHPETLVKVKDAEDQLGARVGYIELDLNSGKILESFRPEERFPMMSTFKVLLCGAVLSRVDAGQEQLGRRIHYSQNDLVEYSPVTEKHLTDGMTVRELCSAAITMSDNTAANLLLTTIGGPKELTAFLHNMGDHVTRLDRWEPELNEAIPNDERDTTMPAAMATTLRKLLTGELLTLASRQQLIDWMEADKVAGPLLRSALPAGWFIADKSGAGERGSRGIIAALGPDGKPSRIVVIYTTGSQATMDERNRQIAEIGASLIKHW
VIM-2 confirm 2 – confirmation of P. aeruginosa VIM-2 metallo-beta-lactamase inhibitors; shares compounds with VIM-2 inhibitor; inhibition, % at 5.6 µM; AID 2187; actives 96% (n = 1,300); purified VIM-2, nitrocefin hydrolysis, epi-absorbance;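 active = inhibition of the VIM-2 beta-lactamase enzyme above about 11% from the earlier first-round screen, limit read from the data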;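 also: 0% = VIM-2 with DMSO and 100% = buffer wells without enzyme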
The depositor's hits bear a star; · = no result given.

SMILES | IMP-1 inh-1 | VIM-2 inhibitor | sPLA2-III inh | PfM18AAP inh | IMP-1 inh-2 | VIM-2 FRET ctr | TEM-1 inh | VIM-2 confirm 2
O=C(CSc1nnc(NC(=O)C2CCCCC2)s1)NCc1ccco1 | -4 | 28* | -9 | -7 | -4 | 62* | -7 | 43*
Cc1[nH]c2ccccc2c1C1=CC(=O)C=CC1=O | · | · | 15 | · | · | · | · | ·
Cc1nn2c(-c3ccc(S(=O)(=O)N4CCN(C)CC4)o3)nnc2c2ccccc12 | -1 | 24* | 9 | 3 | -1 | 4 | -5 | 34*
COc1ccc(S[C@]2(C(=O)N3CCOCC3)CC(=O)N(C(=O)c3ccccc3)[C@@H]2c2ccc(OC)cc2)cc1 | · | · | -7 | · | · | · | · | ·
NC(=O)c1cccc([N+](=O)[O-])c1 | · | · | -2 | · | · | · | · | ·
Cc1c(C(=O)N2CC[C@@H](N3CCC(O)CC3)[C@H](O)C2)[nH]c2ccc(Cl)cc12 | 0 | -1 | -4 | -3 | · | · | · | ·
CSS(=O)(=O)c1cccc2cccnc12 | -2 | 38* | 0 | -211 | -2 | -30 | -5 | 43*
CN(C)CCNS(=O)(=O)c1ccc(N2CCN(c3ccc(F)cc3)CC2)c([N+](=O)[O-])c1 | -3 | 15* | -16 | -3 | -3 | 34* | -8 | 24*
Cc1nnc2c(N3CCN(C(=O)c4ccco4)CC3)nc3ccccc3n12 | -3 | 13* | 11 | 5 | -4 | -1 | -7 | 19*
CCOc1ccc(Cl)cc1-c1cc(C(=O)Nc2ccc(OC)nc2)[nH]n1 | · | · | -2 | · | · | · | · | ·
O=C(COc1ccccc1[N+](=O)[O-])N/N=C/c1ccc(O)c([N+](=O)[O-])c1 | -3 | -5 | 0 | 2 | · | · | · | ·
C=CCOC(=O)N1CCN(C(=O)c2ccc3nc(C)n(C4CCCC4)c3c2)CC1 | · | · | 6 | · | · | · | · | ·
CCN1CCCC1CNC(=O)c1ccc2c(c1)NC(=O)/C(=C\c1ccc(OC)c(OC)c1)S2 (stereo not given) | 1 | 21* | -16 | 5 | -4 | 14 | -7 | 24*
COc1ccccc1N(C)S(=O)(=O)c1ccc(C(=O)Nc2cc(F)ccc2C)cc1 | · | · | 3 | · | · | · | · | ·
CCCCN(CC)CCNC(=O)c1cc2c(=O)[nH]c3ccccc3c2s1 | -4 | 7 | 2 | 5 | · | · | · | ·
CCn1cc(/C=C(\NC(=O)c2ccccc2OC)C(=O)N2CCOCC2)c2ccccc21 | · | · | 4 | · | · | · | · | ·
Cc1oc(-c2ccc3c(c2)OCCO3)cc1C(=O)NCC(=O)O | -4 | -3 | -2 | 11 | · | · | · | ·
O=C(NC1CCCCN(Cc2ccc(Cl)cc2)C1=O)c1cccc([N+](=O)[O-])c1 (stereo not given) | · | · | 2 | · | · | · | · | ·
N#CC1(Nc2ccc3ccccc3c2)CCCC1 | · | · | 2 | · | · | · | · | ·
O=C(CC1SC(N2CCCCC2)=NC1=O)Nc1cccc(C(=O)N2CCCC(C(F)(F)F)C2)c1 (stereo not given) | · | · | -11 | · | · | · | · | ·
CC(C)(C)c1ccc(COc2ccsc2C(=O)O)cc1 | -4 | 20* | 2 | -4 | -3 | 48* | -4 | 29*
O=C(C=Cc1cccc(O)c1)c1ccccc1O | · | · | -7 | · | · | · | · | ·
CCN(CC)C(=O)CSc1nnc2c3ccccc3n(C)c2n1 | -6 | 14* | -5 | 1 | -3 | 0 | -5 | 24*
O=C(CSc1nc2ccccc2c(=O)n1-c1ccc(F)cc1)Nc1ccc(N2CCOCC2)cc1 | -2 | -1 | 3 | -9 | · | · | · | ·
CN(C)S(=O)(=O)c1cccc(NC(=S)N/N=C/C(c2ccccc2)c2ccccc2)c1 | -6 | 21* | -10 | 32* | -3 | 35* | -8 | 23*
SMILES | IMP-1 inh-1 | VIM-2 inhibitor | sPLA2-III inh | PfM18AAP inh | IMP-1 inh-2 | VIM-2 FRET ctr | TEM-1 inh | VIM-2 confirm 2
CCCCn1c2ccccc2c2nnc(SCCN3CCCCC3)nc21 | -3 | 13* | -11 | 5 | -3 | -6 | -7 | 19*
CCOC(=O)N1CCN(C(=O)C[C@H]2C[C@@]3(C(=O)OC)C(=C[C@H](COCc4ccccc4)O[C@@H]3C)N(Cc3ccccc3)C2=O)CC1 | · | · | -7 | · | · | · | · | ·
Cc1ccc(C)c(-n2c(-c3ccc4c(c3)OCO4)n[nH]c2=S)c1 | -3 | -2 | 12 | 3 | · | · | · | ·
CCCCCCC(=O)NC1CCCCN(Cc2ccc(Cl)cc2)C1=O (stereo not given) | · | · | 0 | · | · | · | · | ·
CC(NC(=O)C(=O)NCCCn1ccnc1)c1ccccc1 (stereo not given) | 0 | 0 | -2 | -2 | · | · | · | ·
COc1ccc(C2=Nn3c(nnc3-c3ccccc3OC)SC2)cc1OC | -1 | 14* | -7 | 0 | -3 | 2 | -6 | 27*
Cc1ccc(NC(=O)C(C)S)cc1 (stereo not given) | -1 | 9.6* | 7 | 7 | 1 | 4 | -6 | 30*
COc1ccc(C2=Nn3c(nnc3-c3ccccn3)SC2)cc1OC | -3 | 52* | 5 | 6 | -3 | -2 | -7 | 67*
CNc1nc(Nc2ccccc2)nc(OCC(F)(F)F)n1 | -2 | -3 | 3 | 9 | · | · | · | ·
Cc1cc(=O)oc2c3c(cc(OCC(=O)NCCCn4ccnc4)c12)OC(C)(C)CC3 | 1 | 15* | -9 | 2 | -2 | -7 | -1 | 22*
CC(C)N1CCCC(C)(C(=O)Nc2nc3ccccc3[nH]2)C1 (stereo not given) | · | · | 1 | · | · | · | · | ·
N=c1c2c(-c3ccccc3)c(-c3ccccc3)n(Cc3ccccc3)c2ncn1C1CCOCC1 | · | · | 5 | · | · | · | · | ·
O=c1c2ccccc2nnn1Cc1nnc(-c2ccccc2Br)o1 | -2 | 17* | -1 | 2 | -2 | 21* | -3 | 13*
O=C(NC(=S)Nc1ccccc1N1CCCC1)c1ccco1 | -2 | 12* | 1 | 11 | -3 | 36* | -7 | 19*
Cc1nc2ccccc2c2oc(C(=O)NCCCN3CCCC(C)C3)cc12 (stereo not given) | -2 | 18* | -3 | -1 | -3 | 2 | -6 | 29*
O=Cc1c(NCc2ccc(Cl)cc2)c2ccccc2[nH]c1=O | -4 | 14* | -4 | -1 | -3 | 38* | -6 | 24*
CCC(C)Sc1ccc([C@H]2N[C@@](Cc3ccccc3)(C(=O)OC)[C@H]3C(=O)N(CC)C(=O)[C@@H]23)cc1OC (stereo not given in full) | · | · | 4 | · | · | · | · | ·
NC(=O)N=Nc1c2[nH]c3ccccc3nc-2c2ccccc12 | -3 | 21* | 10 | 1 | 0 | -3 | -3 | 38*
CCCc1cc(=O)oc2cc(OCC(=O)NCCCn3ccnc3)c(Cl)cc12 | -3 | 19* | -5 | -2 | -3 | -4 | -6 | 30*
CCOC(=O)N1CCN(C(=O)c2cc3c(=O)n4cccc(C)c4nc3s2)CC1 | -2 | 16* | 0 | 4 | -3 | -1 | -5 | 24*
CCN1CCN(c2ccc(NC(=O)c3ccc(OC)c(S(=O)(=O)N4CCCC4)c3)cc2)CC1 | · | · | 2 | · | · | · | · | ·
